The source made the active and inactive calls. No cut-off for these calls is given here.
Tests used:
[1] = Cytotoxicity against in human U87.CD4.CCR5.CXCR4 cells assessed as reduction in cell viability measured after 48 hrs by CCK8 assay; assay type: cell-based; conditions: u87.cd4.ccr5.cxcr4, 48 h
Method in brief: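 U87 cells stably expressing CD4/CCR5 or CD4/CXCR4 were grown in a humidified 5% CO2 atmosphere at 37°C and seeded at 1.2 × 10^4 cells/well 24 h before treatment. Cells were exposed to compound (1mM-0.3μM) or DMSO for 48 h at 37°C, then to CCK-8 for 4 h at 37°C, and absorbance was read at 450 nm. Controls were untreated cells and 0.1% SDS-treated cells.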

[2] = test system: Human immunodeficiency virus 1; assay: Antiviral activity against HIV1 NL4-3 Env-deficient pseudotype virus infected in human U87.CD4.CCR5.CXCR4 cells assessed by reduction in viral infection in early stage measured after 48 hrs by luciferase activity based single-round infection assay; assay type: functional, organism-based
[3] = test system: Human immunodeficiency virus 1; assay: Binding affinity to hexameric C-terminal His-tagged HIV1 NL4-3 capsid protein A14C/E45C/W184A/M185A mutant expressed in Escherichia coli BL21 codon plus (DE3)RIL assessed as association rate constant by SPR analysis
Method in brief: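 Disulfide-stabilised CA hexamers, isolated by size exclusion after stepwise βME dialysis, amine-coupled at 100 μg/mL (10mM sodium acetate pH 5.0) to GLH chip; IgG b12 reference surface. 25 °C; running buffer PBS, 3% DMSO, 0.005% polysorbate 20, pH 7.4. One-shot kinetics of 1:4 serial dilutions from 5 or 2 μM, 100 μl/min, 1 min association, up to 5 min dissociation.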

[4] = Therapeutic index, ratio of CC50 for cytotoxicity against human 87.CD4.CCR5.CXCR4 cells to IC50 for antiviral activity against HIV1 NL4-3 virus in human 87.CD4.CCR5.CXCR4 cells; assay type: toxicity, cell-based; conditions: read-out: TI
Method in brief: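 U87.CD4.CCR5/CXCR4 cells were seeded 24 h ahead and incubated 48 h at 37°C. Antiviral arm: p24-normalised single-round luciferase pseudovirus (pNL4-3-Luc+R-E− backbone, BG505 Env), luminescence read after lysis. […] Index is CC50 divided by IC50.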

[5] = Binding affinity to hexameric C-terminal His-tagged HIV1 NL4-3 capsid protein A14C/E45C/W184A/M185A mutant expressed in Escherichia coli BL21 codon plus (DE3)RIL assessed as dissociation constant by SPR analysis; set-up: species or system Human immunodeficiency virus 1
Method in brief: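 SPR at 25 °C using one-shot kinetics. Disulfide-stabilized CA hexamer was assembled by βME dialysis, isolated by SEC, and amine-coupled to a GLH chip at 100 μg/mL in 10 mM sodium acetate pH 5.0. An IgG b12 surface served as reference. Compound was injected as 1:4 serial dilutions from 5 or 2 μM in PBS with 3% DMSO and 0.005% polysorbate 20, pH 7.4, at 100 μl/min. Association was 1 min and dissociation up to 5 min.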

[6] = Half life in human liver microsomes; assay type: ADME, Microsome
[7] = test system: Human immunodeficiency virus 1; assay: Binding affinity to C-terminal His-tagged HIV1 NL4-3 capsid protein N57A mutant expressed in Escherichia coli BL21 codon plus (DE3)RIL
[8] = test system: Human immunodeficiency virus 1; assay: Binding affinity to C-terminal His-tagged HIV1 NL4-3 capsid protein K70A mutant expressed in Escherichia coli BL21 codon plus (DE3)RIL
[9] = test system: Human immunodeficiency virus 1; assay: Binding affinity to C-terminal His-tagged HIV1 NL4-3 capsid protein M66A mutant expressed in Escherichia coli BL21 codon plus (DE3)RIL
[10] = Human immunodeficiency virus 1, NL4-3, U87.CD4.CCR5.CXCR4, 48 h, read-out: IC50

IC50 ([2]; u87.cd4.ccr5.cxcr4)	Compound	CC50 ([1]; read-out: CC50) [nM]	IC50 [2, 10] [nM]	Ka [3]	CC50 [1]	selectivity ratio [4]	Kd [5] [nM]	t1/2 [6] [min]	Activity [7]	Activity [8]	Activity [9]
–	Cc1[nH]c2ccccc2c1CC(=O)N[C@@H](Cc1ccccc1)C(=O)N(C)c1ccccc1	66700	80	4.75 10^5/M/s	–	–	–	–	–	–	–
Not Active	CN(C(=O)[C@@H](Cc1ccccc1)NC(=O)Cc1n[nH]c2c(N)cccc12)c1ccc2[nH]ncc2c1	–	–	–	Not Active	–	–	–	–	–	–
–	CN(C(=O)[C@H](Cc1ccccc1)NC(=O)Cc1c[nH]c2c(N)cccc12)c1ccccc1	101000	62.1	4.76 10^5/M/s	–	1630	139	15.4	–	–	–
Not Active	CN(C(=O)[C@@H](Cc1ccccc1)NC(=O)Cc1c[nH]c2c(N)cccc12)c1ccccc1	–	–	–	Not Active	–	–	–	–	–	–
Not Active	Cc1[nH]c2ccccc2c1CC(=O)N[C@H](Cc1ccccc1)C(=O)N(C)c1ccccc1	–	–	–	Not Active	–	–	–	–	–	–
Not Active	Cc1[nH]c2ccccc2c1CC(=O)N[C@H](Cc1ccccc1)C(=O)N(C)c1ccc2[nH]ncc2c1	–	–	–	Not Active	–	–	–	–	–	–
–	CN(C(=O)[C@H](Cc1ccccc1)NC(=O)Cc1n[nH]c2c(N)cccc12)c1ccc2[nH]ncc2c1	102000	279	2.86 10^5/M/s	–	365	337	102	–	–	–
–	Cc1[nH]c2ccccc2c1CC(=O)N[C@@H](Cc1ccccc1)C(=O)N(C)c1ccc2[nH]ncc2c1	46900	20.6	4.37 10^5/M/s	–	2280	25	1	–	–	–
–	CN(C(=O)C(Cc1ccccc1)NC(=O)Cc1c[nH]c2c(N)cccc12)c1ccccc1 (racemic)	83500	97.2	5.62 10^5/M/s	–	859	189	–	inactive	inactive	inactive
–	CN(C(=O)C(Cc1ccccc1)NC(=O)Cc1n[nH]c2c(N)cccc12)c1ccc2[nH]ncc2c1 (racemic)	415000	2420	2.2 10^5/M/s	–	171	494	–	inactive	inactive	inactive
–	Cc1[nH]c2ccccc2c1CC(=O)NC(Cc1ccccc1)C(=O)N(C)c1ccc2[nH]ncc2c1 (racemic)	76900	38.3	2.75 10^5/M/s	–	2010	43.9	–	inactive	inactive	inactive
–	Cc1[nH]c2ccccc2c1CC(=O)NC(Cc1ccccc1)C(=O)N(C)c1ccccc1 (racemic)	36800	55.5	3.07 10^5/M/s	–	–	–	–	inactive	inactive	inactive
